Reference: ChEMBL document CHEMBL5506014, “Monophosphoryl Lipid A-Rhamnose Conjugates as a New Class of Vaccine Adjuvants” (J Med Chem, 2024)
Active and inactive are the calls of the source.

Legend:
Assay type in all cases: functional, organism-based
Settings in all cases: time 38.0 day
Mus musculus [1] = assay: Immuno-adjuvant activity in sc dosed C57BL/6J mouse model assessed as increase in IgG antibody administered on day 1, 15, 22, and 29 and measured on day 27, 31 and 38 by ELISA analysis
Outline: (§1)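 Female C57BL/6 mice, 6−8 weeks old, were given s.c. 0.1 mL doses of KLH-sTn (8.0 μg sTn antigen). The conjugate was mixed 1:1 with PBS, Alum, or a liposomal adjuvant. Liposomes were MPLA-Rha conjugate:DSPC:cholesterol at a 10:65:50 molar ratio, hydrated in 20 mM HEPES pH 7.5 with 150 mM NaCl. Pre-immunization day 0 blood served as blank.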

Mus musculus [2] = assay: Immuno-adjuvant activity in sc dosed C57BL/6J mouse model assessed as increase in IgM antibody level administered on day 1, 15, 22, and 29 and measured on day 27, 31 and 38 by ELISA analysis; outline: as §1
Mus musculus [3] = assay: Immuno-adjuvant activity in sc dosed C57BL/6J mouse model assessed as increase in anti-KLH IgM antibodies level administered on day 1, 15, 22, and 29 and measured on day 27, 31 and 38 by ELISA analysis; outline: as §1
Mus musculus [4] = assay: Immuno-adjuvant activity in sc dosed C57BL/6J mouse model assessed as increase in anti-KLH total antibodies level administered on day 1, 15, 22, and 29 and measured on day 27, 31 and 38 by ELISA analysis; outline: as §1
Mus musculus [5] = assay: Immuno-adjuvant activity in sc dosed C57BL/6J mouse model assessed as increase in anti-KLH IgG antibodies level administered on day 1, 15, 22, and 29 and measured on day 27, 31 and 38 by ELISA analysis; outline: as §1
Mus musculus [6] = assay: Immuno-adjuvant activity in sc dosed C57BL/6J mouse model assessed as increase in anti-KLH antibodies level administered on day 1, 15, 22, and 29 and measured on day 27, 31 and 38 by ELISA analysis; outline: as §1
Mus musculus [7] = assay: Immuno-adjuvant activity in sc dosed C57BL/6J mouse model assessed as increase in anti-sTn IgG antibodies level administered on day 1, 15, 22, and 29 and measured on day 27, 31 and 38 by ELISA analysis; outline: as §1

Measured: Activity

CCCCCCCCCCCC(=O)O[C@H](CCCCCCCCCCC)CC(=O)N[C@H]1[C@H](OC[C@H]2O[C@@H](OCCNC(=O)CCO[C@H]3O[C@@H](C)[C@H](O)[C@@H](O)[C@H]3O)[C@H](NC(=O)C[C@@H](CCCCCCCCCCC)OC(=O)CCCCCCCCCCC)[C@@H](OC(=O)C[C@H](O)CCCCCCCCC)[C@@H]2O)O[C@H](CO)[C@@H](OP(=O)(O)O)[C@@H]1OC(=O)C[C@H](O)CCCCCCCCC
not listed: Mus musculus [6] | Mus musculus [7]
active: all other assays above

CCCCCCCCCCCC(=O)O[C@H](CCCCCCCCCCC)CC(=O)N[C@H]1[C@H](OC[C@H]2O[C@@H](OC)[C@H](NC(=O)C[C@@H](CCCCCCCCCCC)OC(=O)CCCCCCCCCCC)[C@@H](OC(=O)C[C@H](O)CCCCCCCCC)[C@@H]2O)O[C@H](CNC(=O)CCO[C@@H]2O[C@@H](C)[C@H](O)[C@@H](O)[C@H]2O)[C@@H](OP(=O)(O)O)[C@@H]1OC(=O)C[C@H](O)CCCCCCCCC
active: Mus musculus [1] | Mus musculus [2] | Mus musculus [6] | Mus musculus [7]

CCCCCCCCCCCC(=O)O[C@H](CCCCCCCCCCC)CC(=O)N[C@H]1[C@H](OC[C@H]2O[C@@H](OC)[C@H](NC(=O)C[C@@H](CCCCCCCCCCC)OC(=O)CCCCCCCCCCC)[C@@H](OC(=O)C[C@H](O)CCCCCCCCC)[C@@H]2O)O[C@H](CNC(=O)CCO[C@H]2O[C@@H](C)[C@H](O)[C@@H](O)[C@H]2O)[C@@H](OP(=O)(O)O)[C@@H]1OC(=O)C[C@H](O)CCCCCCCCC
active: Mus musculus [1] | Mus musculus [2]

CCCCCCCCCCCC(=O)O[C@H](CCCCCCCCCCC)CC(=O)N[C@H]1[C@H](OC[C@H]2O[C@@H](OCCNC(=O)CCO[C@@H]3O[C@@H](C)[C@H](O)[C@@H](O)[C@H]3O)[C@H](NC(=O)C[C@@H](CCCCCCCCCCC)OC(=O)CCCCCCCCCCC)[C@@H](OC(=O)C[C@H](O)CCCCCCCCC)[C@@H]2O)O[C@H](CO)[C@@H](OP(=O)(O)O)[C@@H]1OC(=O)C[C@H](O)CCCCCCCCC
active: all assays above
